The test system of data set [1] is Rattus norvegicus. Kind of data set: Central nervous system activity in ip dosed rat assessed as induction of depressant. It is filed as functional. The method in brief: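 Young adult female rats received 5% solutions or dispersions (two drops Tween 80) in water at 200, 100 and 50 mg/kg. Compounds active at 50 mg/kg were also given at 25 and 12.5 mg/kg. The ED value was the lowest dose that decreased motor activity in 2/2 rats.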

The subject of data set [2] is Rattus norvegicus. Kind of data set: Antiinflammatory activity in Sprague-Dawley rat assessed as inhibition of carrageenan-induced paw edema at 150 mg/kg, po after 3 hrs. The data set is classed as functional. Put shortly: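 Given by mouth in 1 mL water or 1% aqueous sodium carboxymethylcellulose to adult Charles River Sprague-Dawley rats (seven per group), 2 h before a footpad injection of 0.05 mL 1% carrageenan in pyrogen-free saline. After 3 h, rats were killed and paws removed and weighed, with the contralateral paw as control. Read-out was percent inhibition of edema.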

Data set [3] is described as follows: Toxicity in po dosed Sprague-Dawley rat. The data set is classed as organism-based. The conditions noted are these: in vivo.
The test system of data set [4] is Rattus norvegicus. Kind of data set: Toxicity in Sprague-Dawley rat assessed as induction of ulcer at 150 to 600 mg/kg, po after 6 hrs. Further details: dose 150-600 mg/kg, route oral. It is filed as organism-based. The note with it: in vivo. The method in brief: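 Male Sprague-Dawley rats were kept without food pellets, with free access to water containing 5% dextrose, for 48 h. The compound, dissolved or suspended in water, was then given by gavage at 150, 300 and 600 mg/kg, eight rats per dose.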

Data set [5] relates to Rattus norvegicus. Nature of the data set: Central nervous system activity in rat assessed as induction of depressant at 100 mg/kg, po. The data set is classed as functional, organism-based. Further details: dose 100 mg/kg.
The test system of data set [6] is Rattus norvegicus. Nature of the data set: Toxicity in rat at 100 mg/kg, ip. The data set is classed as organism-based. Further details: dose 100 mg/kg, route intraperitoneal. The conditions noted are these: in vivo.

Experimental findings from ChEMBL document CHEMBL3228030, “Bicyclic pyrazolines, potential central nervous system depressants and antiinflammatory agents” (J Med Chem, 1979) are described below.

Calls of active or inactive are those of the source. The rule behind the calls is not given here. Bounds are passed on as bounds.

Turning to `CN1C/C(=C\c2ccc(Cl)cc2)C2=NN(C)C(c3ccc(Cl)cc3)C2C1.Cl` (configuration not stated), the ED in the data set with Rattus norvegicus [1] was over 200 mg/kg. Moreover, the inhibition in vivo at 150 mg/kg in the data set on Rattus norvegicus [2] was determined as 17%.

Regarding `CN1N=C2/C(=C/c3ccccc3)CN(C(N)=O)CC2C1c1ccccc1` (configuration not stated), the ED with Rattus norvegicus [1] was over 200 mg/kg. The same measure, in the same setting: the same measure for `CCN1C/C(=C\c2ccccc2)C2=NN(C)C(c3ccccc3)C2C1.Cl` (configuration not stated): 200 mg/kg; for `CN1N=C2/C(=C/c3ccccc3)CN(C(=N)N)CC2C1c1ccccc1.Cl` (configuration not stated): 200 mg/kg. `CN1C/C(=C\c2ccccc2)C2=NN(CC(F)(F)F)C(c3ccccc3)C2C1.Cl` (configuration not stated): the ED in the data set on Rattus norvegicus [1] turned out to be 100 mg/kg. Further, the inhibition in vivo at 150 mg/kg in the data set with Rattus norvegicus [2] was found to be 27%. For `CCCCN1N=C2/C(=C/c3ccccc3)CN(C)CC2C1c1ccccc1.Cl` (configuration not stated) the same measures were over 200 mg/kg and 26%. For the molecule `CN1C/C(=C\c2ccccc2)C2=NN(CCCc3ccccc3)C(c3ccccc3)C2C1.Cl` (configuration not stated), the ED with Rattus norvegicus [1] was over 200 mg/kg. On to `C(=C1\CCCC2C1=NN(CCCN1CCOCC1)C2c1ccccc1)/c1ccccc1.Cl` (configuration not stated), for which the ED in the data set with Rattus norvegicus [1] was 100 mg/kg. Moreover, in the data set with Rattus norvegicus [2], the inhibition in vivo at 150 mg/kg amounted to 30%. `CN1C/C(=C\c2ccccc2)C2=NNC(c3ccccc3)C2C1.Cl` (configuration not stated): the ED in the data set on Rattus norvegicus [1] is 50 mg/kg. The same measure, in the same setting: then `CC(=O)CCN1C/C(=C\c2ccccc2)C2=NN(C)C(c3ccccc3)C2C1.Cl` (configuration not stated), with over 200 mg/kg. With `CCCN1N=C2/C(=C/c3ccccc3)CN(C)CC2C1c1ccccc1.O=P(O)(O)O` (configuration not stated), the LD50 in data set [3] was 5400 mg/kg. Also, the ED in the data set with Rattus norvegicus [1] came to 100 mg/kg. Besides, the inhibition in vivo at 150 mg/kg with Rattus norvegicus [2] amounted to 47%. Also, the Activity result in the data set on Rattus norvegicus [4] is “Non-toxic”. Take `CCC(=O)N1C/C(=C\c2ccccc2)C2=NN(C)C(c3ccccc3)C2C1` (configuration not stated): in the data set on Rattus norvegicus [1], the ED came to 200 mg/kg. The same measure, in the same setting: the same measure for `CN1C/C(=C\c2ccccc2Cl)C2=NN(C)C(c3ccccc3Cl)C2C1.Cl` (configuration not stated): over 200 mg/kg; for `CC(=O)N1C/C(=C\c2ccccc2)C2=NN(C)C(c3ccccc3)C2C1` (configuration not stated): 100 mg/kg. For the molecule `CN1N=C2/C(=C/c3ccccc3)CN(CCc3ccccc3)CC2C1c1ccccc1.Cl` (configuration not stated), the ED with Rattus norvegicus [1] turned out to be 100 mg/kg. Moreover, the inhibition in vivo at 150 mg/kg in the data set on Rattus norvegicus [2] was 32%.

`CN1CCN(CCCN2N=C3/C(=C\c4ccccc4)CCCC3C2c2ccccc2)CC1.O=C(O)/C=C\C(=O)O` (configuration not stated): in the data set on Rattus norvegicus [1], the ED was found to be 200 mg/kg. With `C(=C1\CCCC2C1=NN(CCCN1CCCCC1)C2c1ccccc1)/c1ccccc1.O=C(O)/C=C\C(=O)O` (configuration not stated), the ED in the data set with Rattus norvegicus [1] was 200 mg/kg. The same measure, in the same setting: the same measure for `CN(C)CCCN1N=C2/C(=C/c3ccccc3)CN(C)CC2C1c1ccccc1.Cl` (configuration not stated): 100 mg/kg; for `CN1C/C(=C\c2cccc(Cl)c2)C2=NN(C)C(c3cccc(Cl)c3)C2C1.Cl` (configuration not stated): over 200 mg/kg. As for `CCCC(C)(COC(N)=O)COC(N)=O` [MEPROBAMATE], the ED in the data set on Rattus norvegicus [1] was 50 mg/kg. The same measure, in the same setting: the same measure for `CN1N=C2/C(=C\c3ccccc3)CCCC2C1c1ccccc1` (configuration not stated): over 200 mg/kg. Consider `CN1C/C(=C\c2ccccc2)C2=NN(CCO)C(c3ccccc3)C2C1.Cl` (configuration not stated), for which the ED in the data set on Rattus norvegicus [1] was 200 mg/kg. Also, in the data set with Rattus norvegicus [2], the inhibition in vivo at 150 mg/kg worked out at 41%. For `CN1C/C(=C\c2ccccc2)C2=NN(C)[C@@H](c3ccccc3)[C@@H]2C1.Cl` the same measures were 50 mg/kg and 22%.

With `CN1N=C2/C(=C/c3ccccc3)CNCC2C1c1ccccc1.Cl` (configuration not stated), in the data set on Rattus norvegicus [5], the result was Active. Further, the ED in the data set with Rattus norvegicus [1] is 12.5 mg/kg. Take `CC(=O)N1N=C2/C(=C/c3ccccc3)CN(C)CC2C1c1ccccc1.Cl` (configuration not stated): the ED in the data set on Rattus norvegicus [1] was 200 mg/kg. For the molecule `CCN1N=C2/C(=C/c3ccccc3)CN(C)CC2C1c1ccccc1.Cl` (configuration not stated), the ED with Rattus norvegicus [1] is over 200 mg/kg. The same measure, in the same setting: then `CN(C)CCCN1N=C2/C(=C\c3ccccc3)CCCC2C1c1ccccc1.O=C(O)C(=O)O` (configuration not stated), with 50 mg/kg. As to `CN(C)CCN1N=C2/C(=C/c3ccccc3)CN(C)CC2C1c1ccccc1.Cl` (configuration not stated), the Activity entry in the data set on Rattus norvegicus [6] was “Toxic”. The ED in the data set with Rattus norvegicus [1] turned out to be 25 mg/kg.

Regarding `CN(C)CCCN1N=C2/C(=C/c3ccccc3)CN(CCc3ccccc3)CC2C1c1ccccc1.O=C(O)/C=C\C(=O)O` (configuration not stated), the ED in the data set with Rattus norvegicus [1] was over 200 mg/kg.

In data set [3], `CCCCC1C(=O)N(c2ccccc2)N(c2ccccc2)C1=O` [PHENYLBUTAZONE] gave a median lethal dose (LD50) of 1200 mg/kg. In the data set with Rattus norvegicus [2], the inhibition in vivo at 150 mg/kg worked out at 51%. Also, the Activity entry in the data set with Rattus norvegicus [4] is recorded as “Non-toxic”.

In the case of `CCCCN1C/C(=C\c2ccccc2)C2=NN(C)C(c3ccccc3)C2C1.Cl` (configuration not stated), in the data set on Rattus norvegicus [1], the ED was found to be 100 mg/kg. Same read-out and setting: the same measure for `CNC(=O)N1C/C(=C\c2ccccc2)C2=NN(C)C(c3ccccc3)C2C1.Cl` (configuration not stated): over 200 mg/kg; for `CCN(CC)CCCN1N=C2/C(=C\c3ccccc3)CCCC2C1c1ccccc1.O=C(O)/C=C\C(=O)O` (configuration not stated): 100 mg/kg. Consider `COc1ccc(/C=C2\CN(C)CC3C2=NN(C)C3c2ccc(OC)cc2)cc1.Cl` (configuration not stated), for which the ED in the data set on Rattus norvegicus [1] was over 200 mg/kg. Also, the inhibition in vivo at 150 mg/kg in the data set with Rattus norvegicus [2] turned out to be 29%. The corresponding values for `CN1N=C2/C(=C/c3ccccc3)CN(Cc3ccccc3)CC2C1c1ccccc1.Cl` (configuration not stated) are 100 mg/kg and 0%. On to `CN(C)CCN1N=C2/C(=C\c3ccccc3)CCCC2C1c1ccccc1.O=C(O)/C=C\C(=O)O` (configuration not stated), for which the ED with Rattus norvegicus [1] came out at 100 mg/kg.
